From PubChem BioAssay
This is a sample that favours compounds with a hit; in the whole collection about 3.6% have one here.
NS3 helicase inh: blocks Hepatitis C virus NS3 helicase unwinding. inhibition, % at 10.9 µM. NS3 helicase DNA unwinding, Cy5 molecular beacon fluorescence. AID 1800. actives 0.56% (n = 290,000);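 active means inhibition above the mean of all tested compounds plus 3 SD, set per campaign, cut at about 35% in these data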;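 further: 0% = DMSO wells and 100% = thioflavine S control wells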
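Compound dosing – single dose, 10.9 µM nominal final, DMSO 0.8% final · System – NS3 helicase fragment of HCV · Buffer or medium – MOPS pH 6.5, MgCl2, DTT, Tween20, BSA · Signal – Cy5 beacon fluorescence read at start and 1 h · Also added – annealed dual-labelled DNA beacon duplex, ATP-started · Schedule – 1 h at 25 °C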
EBNA-1 inhibitor: blocks EBNA-1 binding to DNA; actives 0.34% (n = 300,000); EBNA-1 DNA binding, fluorescence polarization; inhibition, % at 14.8 µM; AID 1950; in the data active means inhibition above about 28%
ZTA DNA inh: counter-screen for EBNA-1 inhibitors: inhibitors of Epstein-Barr virus ZTA | AID 2234 | inhibition, % at 11 µM | ZTA-DNA binding, fluorescence polarization | actives 0.15% (n = 320,000); in the data active means inhibition above about 33%
Target sequence (P03206 whole entry, looked up): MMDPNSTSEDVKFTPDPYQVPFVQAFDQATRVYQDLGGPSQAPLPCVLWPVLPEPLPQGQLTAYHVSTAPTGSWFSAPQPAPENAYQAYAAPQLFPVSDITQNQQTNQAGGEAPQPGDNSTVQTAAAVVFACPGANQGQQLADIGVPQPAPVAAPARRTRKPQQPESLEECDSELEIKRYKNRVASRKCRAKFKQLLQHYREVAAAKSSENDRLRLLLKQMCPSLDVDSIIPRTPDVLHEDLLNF
DNA FID counter: fluorescent intercalator displacement, NS3 helicase counter-screen. actives 0.17% (n = 290,000). DNA fluorescent intercalator displacement, fluorescence. inhibition, % at 7.9 µM; in the data active means inhibition above about 37%;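 further: 0% = vehicle and 100% = reference compound; higher means more ethidium bromide displaced from hairpin DNA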
NR3A LBD binder: modulators (binders) of human NR3A ligand-binding domain | NR3A LBD differential scanning fluorimetry, Tm shift; 0% = protein alone, 100% = glycine-bound protein | Tm shift relative to glycine control, % at 25 µM | actives 2.5% (n = 340,000) | AID 1259313;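 active means melting temperature shift of at least 10% of the positive control shift, at one fixed dose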
FGF22 binding: shifts melting point of recombinant human FGF22; Q9HCT0; recombinant FGF22 thermal shift, SYPRO orange fluorescence; percent of sucrose octasulfate shift, DMSO zero; activity (Tm shift, normalised), % at 9.99 µM; actives 1.5% (n = 340,000);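 active means mean Tm shift, scaled 0 neutral to 100 positive control, at about 1.3% or above, every replicate too, limit read from the data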
Target sequence (Q9HCT0 whole entry, looked up): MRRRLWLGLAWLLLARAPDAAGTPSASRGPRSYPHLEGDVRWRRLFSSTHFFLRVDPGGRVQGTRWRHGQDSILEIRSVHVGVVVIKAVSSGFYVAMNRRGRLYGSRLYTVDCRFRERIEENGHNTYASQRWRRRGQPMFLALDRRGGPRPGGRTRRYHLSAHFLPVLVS
Starred values were filed as active, the others as inactive; . = no result shown.

SMILES	NS3 helicase inh	EBNA-1 inhibitor	ZTA DNA inh	DNA FID counter	NR3A LBD binder	FGF22 binding
Cc1ccc(OCC(=O)Nc2ccc(S(=O)(=O)N3CCOCC3)cc2)c(C)c1	-6	.	.	-30	11*	0
O=C(Nc1ccc2c(c1)OCO2)c1cccs1	4	-7	6	-1	11*	.
C[C@@H]1CCCCO[C@H](CN(C)Cc2ccc3c(c2)OCO3)[C@@H](C)CN([C@@H](C)CO)C(=O)c2cc(NC(=O)C3CCCCC3)ccc2O1	.	.	.	.	.	13*
O=c1oc2ccccc2c2oc3cc(O)c(O)cc3c12	30	8	12	3	1	.
O=C1NC[C@@H](CCCCN2C[C@H](Cc3ccccc3)N(CC3CCCCC3)C(=O)C2=O)N(Cc2ccccc2)C1=O	.	.	.	.	.	5.4*
Cc1cc(C(=O)Nc2cccc3c2O[C@H](CN(C)C(=O)Nc2ccc(F)cc2)[C@H](C)CN([C@H](C)CO)C3=O)n(C)n1	.	.	.	.	.	0
COC(=O)C[C@H]1CC[C@H]2[C@H](COc3ccc(NC(=O)Nc4cc(C)cc(C)c4)cc3C(=O)N2C)O1	.	.	.	.	.	0
COc1ccc(CC(=O)NCc2nnc(SCc3ccc([N+](=O)[O-])cc3)n2C)cc1	1	0	-5	-10	-2	0
COc1ccccc1NC(=O)c1c(Nc2ccccc2C)sc(C(=O)Nc2cccc(Cl)c2)c1N	-1	13	-4	-2	31*	0
COc1ccc(/C=N/NC(=O)c2ccco2)cc1OCc1ccccc1	-5	-5	14	-11	-4	0
Cc1ccnc(N2C(=O)c3ccccc3C2Nc2ccccc2Cl)c1 (stereo unspecified)	-6	-3	-13	-5	-4	0
COc1ccc(Cl)cc1NC(=S)NCCc1c[nH]c2ccccc12	-17	4	4	4	29*	.
Cc1ccc(/C=C/C(=O)O)cc1S(=O)(=O)NC1CCS(=O)(=O)C1 (stereo unspecified)	6	-3	-15	1	0	43*
COc1ccc(CN(C)C(=O)c2ccc(NS(=O)(=O)c3ccc4[nH]c(=O)[nH]c4c3)cc2)c(OC)c1OC	.	.	.	.	0	0
CCN(CC)c1ccc(C=N/C(C#N)=C(\N)C#N)cc1	-6	5	-19	0	27*	.
O=C(Nc1ccc(F)cc1F)Nc1csc2ccccc12	12	4	6	7	15*	0
CC1=C(C(=O)OCC2CCCO2)C(c2coc3ccc(Cl)cc3c2=O)C2=C(CCCC2=O)N1 (stereo unspecified)	-2	2	-5	-29	-1	0
Nc1c(C(=O)O)cnc2c(-c3ccc(Cl)cc3)cnn12	5	-12	-19	-3	-9	0
C[C@H]1CN([C@@H](C)CO)C(=O)Cc2cc(N(C)C)ccc2O[C@H]1CN(C)C(=O)Nc1ccc(F)cc1	.	.	.	.	.	-1
Cc1cc(C(=O)Nc2cccc3c2O[C@H](CN(C)C(=O)Nc2c(C)noc2C)[C@@H](C)CN([C@H](C)CO)C3=O)n(C)n1	.	.	.	.	.	0
COc1ccc(C2CC(c3ccccc3)=NN2S(=O)(=O)c2ccccc2)cc1 (stereo unspecified)	5	-2	-10	-18	-1	0
NC(=S)N/N=C/c1c(O)c(Br)cc2oc3c(c12)CCCC3	-5	26	24	-2	10*	0
Cc1cc(C)c(-c2cc(NC(=O)COC(=O)c3ccc(NC(=O)CC#N)cc3)n(-c3ccccc3)n2)cc1C	.	-12	-4	.	27*	0
COc1ccc(/C=N\NC(=O)CCN2CCN(c3ccccc3)CC2)cc1OC	-5	2	-10	-12	-1	.
Oc1ccc(-c2csc(Nc3ccccn3)n2)cc1	13	9	-20	-2	31*	0
SMILES	NS3 helicase inh	EBNA-1 inhibitor	ZTA DNA inh	DNA FID counter	NR3A LBD binder	FGF22 binding
COc1ccc(CN(C)C[C@H]2Oc3ccc(NS(=O)(=O)c4ccc(C)cc4)cc3C(=O)N([C@H](C)CO)C[C@@H]2C)cc1	.	.	.	.	.	0
O=C(c1cccnc1)N1CCCCN2[C@H](CO)[C@@H](c3ccc(C#Cc4ccccc4)cc3)[C@H]2C1	.	.	.	.	.	0
COc1ccccc1/C=C/C=N/n1c(C2CCCCC2)n[nH]c1=S	1	8	0	-24	13*	0
Cc1cccc(OCC(=O)Nc2ccc(C(=O)NCC(C)C)cc2)c1	-4	-3	7	-16	-10	44*
O=C(N[C@H]1CC[C@@H](CCn2cc(Cc3ccccc3)nn2)O[C@H]1CO)c1ccccn1	.	.	.	.	.	0
O=C(Nc1cccc(S(=O)(=O)Nc2ccccc2Cl)c1)c1ccc(N2CCCC2)c([N+](=O)[O-])c1	2	-10	-7	-2	11*	.
Cc1ccc(SCC(=O)Nc2ccc(C(=O)Nc3ccc(O)cc3)cc2)cc1	8	8	2	-7	19*	0
CCCS(=O)(=O)N1CCN(Cc2c[nH]c3ccccc23)CC1	14	3	-1	9	0	43*
Cc1cc(-c2n[nH]c(=S)n2/N=C/C=C/c2ccco2)n[nH]1	30	-1	13	-11	2	0
CCCn1c2ccccc2c2cnn(CC(=O)NC3CCCC(C)C3C)c(=O)c21 (stereo unspecified)	-5	-9	5	-28	2	0
C[C@@H]1CN([C@H](C)CO)C(=O)Cc2cc(NS(=O)(=O)c3ccccc3)ccc2O[C@H]1CN(C)S(=O)(=O)c1cn(C)cn1	.	.	.	.	.	0
COc1ccc(Cl)cc1NC(=O)C(C)OC(=O)c1ccc(NS(=O)(=O)c2ccc3[nH]c(=O)[nH]c3c2)cc1 (stereo unspecified)	-15	20	3	-5	18*	.
COc1ccc2[nH]c(=O)c(CN(Cc3nnnn3Cc3ccco3)C3CCCCC3)cc2c1	42*	-9	3	-35	-4	.
CCc1cc(C(=O)N(C)CC(=O)N(CC(C)C)c2c(N)n(CC(C)C)c(=O)[nH]c2=O)sc1C	4	9	3	-47	-1	.
O=S(=O)(N/N=C/c1ccccc1OCc1ccc(Cl)cc1)c1ccccc1	4	4	4	0	13*	.
CCC(=O)Nc1ccc2c(c1)C(=O)N(C)C[C@@H](OC)[C@@H](C)CN(CCc1ccccc1)[C@H](C)CO2	.	.	.	.	.	0
COCC(=O)Nc1ccc2c(c1)C(=O)N(C)C[C@H](OC)[C@@H](C)CN(C(=O)c1cnccn1)[C@@H](C)CO2	.	.	.	.	.	0
CCOC(=O)c1c(NC(=O)/C=C/C(=O)O)sc(C)c1-c1ccc(C(C)(C)C)cc1	-15	12	8	-11	-1	1.7*
CC(=O)c1c(C)[nH]c(C(=O)Nc2ccc(Cl)cc2)c1C	0	-27	-5	-3	-5	0
Cc1noc(C)c1NC(=O)N(C)C[C@@H]1Oc2c(NC(=O)c3nc4ccccc4s3)cccc2C(=O)N([C@@H](C)CO)C[C@@H]1C	.	.	.	.	.	0
Cc1ccc(S(=O)(=O)Nc2nc(C)c(NC(=O)Nc3ccc(Cl)cc3Cl)s2)cc1	15	4	6	-3	28*	.
Cc1c(C(=O)NC(=S)Nc2ccc(NC(=O)c3cccs3)cc2)cccc1[N+](=O)[O-]	-17	-6	2	-2	11*	.
CCCN(C)C[C@H]1Oc2ncc(-c3ccccc3)cc2C(=O)N([C@H](C)CO)C[C@H]1C	.	.	.	.	.	0
Cc1cc(N/N=C/c2ccc(O)cc2O)nc(-n2nc(C)cc2C)n1	-16	-7	-11	-5	27*	.
O=Cc1c(Sc2ccccc2)nc2ccccn2c1=O	-1	0	-6	0	0	.
COc1ccc(NC(=O)c2ccc3ccccc3n2)cc1S(=O)(=O)Nc1ccccc1Cl	0	0	-11	-14	16*	.
